From ChEMBL document CHEMBL3098047, “Design, synthesis and structure-activity relationships of substituted oxazole-benzamide antibacterial inhibitors of FtsZ” (Bioorg Med Chem Lett, 2014)
Values after ≈ are worked out from the molar mass of the structure shown.

Tests used:
[1] = Metabolic stability in mouse plasma assessed as compound remaining at 10 uM after 24 hrs by LC-MS/MS analysis; assay type: ADME, cell-free; details: read-out: Stability
Method in brief: (§1)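 Compound at 10 μM in PBS pH 7.4 or neat mouse plasma, 5% v/v DMSO final, incubated 24 h at 37 °C. Samples extracted with acetonitrile and centrifuged; supernatant analysed by LC-MS; reported as % remaining.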

Staphylococcus aureus [2] = test: Antibacterial activity against Staphylococcus aureus ATCC 29213 by broth microdilution method; assay type: functional
Method in brief: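 Broth microdilution MIC per CLSI guidelines against S. aureus ATCC 29213; MIC in µg/mL.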

[3] = Initial plasma concentration in Balb/c mouse at 3 mg/kg, iv by LC-MS/MS analysis; assay type: ADME, organism-based; parameters: dose 3 mg/kg, route intravenous
[4] = Half life in CD-1 mouse hepatocytes at 10 uM by LC-MS/MS analysis; assay type: ADME, cell-based, Hepatocyte
Method in brief: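 Cryopreserved CD-1 mouse hepatocytes (5×10^4 cells), compound 10 μM in duplicate, 0.5% v/v DMSO final; stopped with DMSO at seven time points up to 120 min. Acetonitrile extraction, centrifugation, LC-MS of supernatant; half-life in min.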

[5] = Clearance in Balb/c mouse at 3 mg/kg, iv by LC-MS/MS analysis; assay type: ADME, organism-based; parameters: dose 3 mg/kg, route intravenous; details: in vivo
[6] = Half life in mouse microsomes at 10 uM by LC-MS/MS analysis; assay type: ADME, Microsome
Method in brief: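 Mouse microsomes at 1 mg/mL protein, compound 10 μM, 0.1% v/v DMSO final; started with 1 mM NADPH, stopped with DMSO at 0, 10, 30, 60 min. Acetonitrile extraction, centrifugation, LC-MS of supernatant; half-life in min.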

[7] = Half life in Balb/c mouse at 3 mg/kg, iv by LC-MS/MS analysis; assay type: ADME, organism-based; parameters: dose 3 mg/kg, route intravenous; details: in vivo
Staphylococcus aureus [8] = test: Antibacterial activity against Staphylococcus aureus harboring FtsZ G196A mutant by broth microdilution method; assay type: functional
Method in brief: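 S. aureus ATCC 29213 derivative with G196A substitution in FtsZ; MIC by broth microdilution following CLSI guidelines; reported in µg/mL.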

[9] = molecular target: T1, Cell division protein FtsZ (Staphylococcus aureus) (UniProt P0A031); test: Inhibition of Staphylococcus aureus ATCC 29213 FtsZ-mediated cell division phenotype
T1 sequence (whole entry): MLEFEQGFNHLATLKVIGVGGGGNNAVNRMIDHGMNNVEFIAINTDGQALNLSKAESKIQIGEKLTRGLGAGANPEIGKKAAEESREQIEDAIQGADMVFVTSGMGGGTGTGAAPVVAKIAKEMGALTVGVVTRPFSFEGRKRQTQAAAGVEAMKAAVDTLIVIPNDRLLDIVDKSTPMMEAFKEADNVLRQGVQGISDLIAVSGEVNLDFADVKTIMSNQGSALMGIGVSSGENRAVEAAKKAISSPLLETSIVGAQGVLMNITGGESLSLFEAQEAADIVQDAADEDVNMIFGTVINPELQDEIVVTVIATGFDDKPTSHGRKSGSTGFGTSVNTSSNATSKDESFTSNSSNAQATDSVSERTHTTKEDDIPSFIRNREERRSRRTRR
Method in brief: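 S. aureus ATCC 29213 cell division inhibition assay run alongside MIC testing; value is the lowest concentration at which an inhibition of cell division phenotype was seen (µg/mL).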

[10] = Chemical stability of the compound in PBS buffer assessed as compound remaining at 10 uM at pH 7.4 after 24 hrs by LC-MS/MS analysis; assay type: physicochemical; details: read-out: Stability; method in brief: as §1
[11] = AUC in Balb/c mouse at 3 mg/kg, iv by LC-MS/MS analysis; assay type: ADME, organism-based; parameters: dose 3 mg/kg, route intravenous; details: plasma
[12] = Volume of distribution in Balb/c mouse at 3 mg/kg, iv by LC-MS/MS analysis; assay type: ADME, organism-based; parameters: dose 3 mg/kg, route intravenous; details: in vivo
[13] = Kinetic solubility of the compound in PBS buffer at pH 7.4 after 24 hrs by turbidimetric method; assay type: physicochemical; details: read-out: Kinetic_solubility
Method in brief: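 Turbidimetric: doubling dilutions in DMSO diluted twenty-fold into PBS pH 7.4, equilibrated 24 h at room temperature, absorbance read at 620 nm. Value is highest concentration with no measurable precipitate.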

Compound	remaining at 24 h, 10 µM [1]	MIC (Staphylococcus aureus [2])	C0 [3]	half-life at 10 µM [4]	clearance [5]	half-life at 10 µM [6]	half-life [7]	MIC (Staphylococcus aureus [8])	MIC [9]	remaining at 24 h, 10 µM [10]	AUC [11]	Vd [12]	solubility kinetic at 24 h [13]
CCc1oc(COc2ccc(F)c(C(N)=O)c2F)nc1-c1ccc(OC)cc1	100%	0.12 µg/mL (≈ 0.309 µM)	1100 ng/mL	0.39 h	319 mL/min/kg	1.19 h	0.167 h	> 64 µg/mL	0.12 µg/mL (≈ 0.309 µM)	97%	200 ng·h/mL	4.3 L/kg	
NC(=O)c1c(F)ccc(OC(CO)c2nc(-c3ccc(C(F)(F)F)cc3)c(Br)o2)c1F (racemic)	100%	0.25 µg/mL (≈ 0.493 µM)	4200 ng/mL	1.19 h	7 mL/min/kg	> 2 h	2.12 h	8 µg/mL (≈ 15.8 µM)	0.5 µg/mL (≈ 0.986 µM)	102%	6700 ng·h/mL	1.3 L/kg	100 µg/mL (≈ 197 µM)
CC(Oc1ccc(F)c(C(N)=O)c1F)c1nc(-c2ccc(OC(F)(F)F)cc2)c(Br)o1 (racemic)	104%	0.12 µg/mL (≈ 0.237 µM)	2500 ng/mL	1.69 h	36 mL/min/kg	> 2 h	0.883 h		0.12 µg/mL (≈ 0.237 µM)	96%	1400 ng·h/mL	2.7 L/kg	
